Results as given in ChEMBL document CHEMBL6087445, “Discovery of Non-Covalent Inhibitors for SARS-CoV-2 PLpro: Integrating Virtual Screening, Synthesis, and Experimental Validation” (ACS Med Chem Lett, 2024).

Tests used:
[1] = Microsomal stability in rat liver microsomes assessed as parent compound remaining measured after 30 mins by LC-MS/MS analysis; assay type: ADME, Microsome; settings: read-out: Stability
[2] = Microsomal stability in mouse liver microsomes assessed as parent compound remaining measured after 30 mins by LC-MS/MS analysis; assay type: ADME, Microsome; settings: read-out: Stability
[3] = Microsomal stability in human liver microsomes assessed as parent compound remaining measured after 30 mins by LC-MS/MS analysis; assay type: ADME, Microsome; settings: read-out: Stability
[4] = system: Severe acute respiratory syndrome coronavirus 2; experiment: Binding affinity to recombinant SARS-CoV-2 PLpro extracted from Escherichia coli BL21 (DE3) cells assessed as change in melting temperature at 1000 uM by DSF analysis
[5] = system: Severe acute respiratory syndrome coronavirus 2; experiment: Inhibition of recombinant SARS-CoV-2 PLpro extracted from Escherichia coli BL21 (DE3) cells in absence of 0.01% triton by microplate reader analysis
[6] = system: Severe acute respiratory syndrome coronavirus 2; experiment: Inhibition of recombinant SARS-CoV-2 PLpro extracted from Escherichia coli BL21 (DE3) cells in presence of 0.01% triton by microplate reader analysis
[7] = Selectivity ratio of CC50 for cytotoxicity against human HepG2 cells to CC50 for African green monkey Vero cells; assay type: toxicity, cell-based; settings: HepG2 cells and Vero cells
[8] = system: Severe acute respiratory syndrome coronavirus 2; experiment: Inhibition of recombinant SARS-CoV-2 PLpro extracted from Escherichia coli BL21 (DE3) cells in absence of CHAPS detergent by microplate reader analysis
Method in brief: (§1)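 SARS-CoV-2 PLpro enzymatic inhibition run with and without 1 mM CHAPS detergent; GRL0617 served as positive control.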

[9] = system: Severe acute respiratory syndrome coronavirus 2; experiment: Inhibition of recombinant SARS-CoV-2 PLpro extracted from Escherichia coli BL21 (DE3) cells in presence of CHAPS detergent by microplate reader analysis; method in brief: as §1

CNC(=O)c1ccc(-c2ccc3nccc(NC4CCNCC4)c3n2)cn1
remaining at 0.5 h [1]: 97.4% | remaining at 0.5 h [2]: 93.4% | remaining at 0.5 h [3]: 94.4% | ΔTm [4]: > 1 °C

CN1CCC(Nc2ccnc3ccc(-c4ccc(C(=O)NCCO)nc4)nc23)CC1
remaining at 0.5 h [1]: 94.2% | remaining at 0.5 h [2]: 97.3% | remaining at 0.5 h [3]: 95.5% | ΔTm [4]: > 1 °C

CS(=O)(=O)c1cccc(-c2ccc3nccc(N4CCNCC4)c3n2)c1
remaining at 0.5 h [3]: 55.1% | ΔTm [4]: > 1 °C

Cn1ccc(-c2ccc3nccc(N[C@@H]4CCNC4)c3n2)cc1=O
remaining at 0.5 h [1]: 94.3% | inhibition [5]: Active; Compound Is Not An Aggregator | remaining at 0.5 h [2]: > 99% | inhibition [6]: Active; Compound Is Not An Aggregator | selectivity ratio [7]: 2 | remaining at 0.5 h [3]: 98% | ΔTm [4]: > 1 °C

COc1ccc(-c2ccc3nccc(N[C@@H]4CCNC4)c3n2)cn1
inhibition [8]: Active; Compound Is Not An Aggregator | inhibition [9]: Active; Compound Is Not An Aggregator | selectivity ratio [7]: 2 | remaining at 0.5 h [3]: 54.6% | ΔTm [4]: > 1 °C
